Screens: PubChem, Broad Institute
KDM4C inh: inhibitors of GASC-1 (KDM4C) histone demethylase, primary screen, biochemical, single concentration HTS; 96,000 compounds, 0.15% hits; Lysine-specific demethylase 4C (Homo sapiens), Q9H3R0; inhibition, % at 12.5 µM; GST-KDM4C 2-372, H3K9me3 peptide, LANCE TR-FRET;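 active means mean replicate inhibition above about 25%, with at least 55% of replicates also reaching it, limit read from the data, passing the limit was not always enough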
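material = GST-tagged GASC-1 (JMJD2C) catalytic fragment, aa 2-372 | amount = enzyme final amount 10 nM | medium = HEPES buffer, pH 7.5, plus ascorbate | also added = H3K9me3 peptide substrate, Fe(II), 2-oxoglutarate | dosing = single dose | times = 30 min demethylation and 1 h detection at room temperature | detection = LANCE TR-FRET | read-out basis = Fall in 671/618 emission ratio as inhibition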
T cruzi growth-1: T. cruzi intracellular proliferation inhibitors, primary screen, cell-based, beta-gal Tulahuen parasites, NIH3T3 host, luminescence; 77,000 compounds, 5.9% hits; inhibition, % at 8.34 µM; T. cruzi beta-gal in NIH3T3, GalScreen luminescence, 90 h;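 active means mean inhibition above about 93%, with at least 55% of replicates each passing it, limit read from the data, passing the limit was not always enough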
IDH1 R132H inh: inhibitors of IDH1 R132H reductase, primary screen, biochemical, plate reader, single point | Isocitrate dehydrogenase [NADP] cytoplasmic (Homo sapiens), O75874 | inhibition, % at 10 µM | 70,000 compounds, 0.18% hits | diaphorase/resazurin fluorescence, 60 min; in the data active means inhibition above about 34%
Target sequence (O75874 whole entry R132H): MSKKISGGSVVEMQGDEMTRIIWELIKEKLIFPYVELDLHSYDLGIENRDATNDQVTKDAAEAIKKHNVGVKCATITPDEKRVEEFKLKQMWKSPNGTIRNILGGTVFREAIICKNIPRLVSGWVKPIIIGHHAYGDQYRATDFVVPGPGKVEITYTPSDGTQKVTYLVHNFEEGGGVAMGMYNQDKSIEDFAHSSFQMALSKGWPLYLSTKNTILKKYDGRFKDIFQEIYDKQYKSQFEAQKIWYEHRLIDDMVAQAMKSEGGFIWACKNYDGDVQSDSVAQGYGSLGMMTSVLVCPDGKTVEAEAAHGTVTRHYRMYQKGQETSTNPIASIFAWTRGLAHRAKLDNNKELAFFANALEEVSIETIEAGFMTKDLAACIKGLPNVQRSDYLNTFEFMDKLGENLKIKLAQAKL
Pf Dd2 growth: P. falciparum Dd2 growth inhibitors, primary screen, SYBR Green fluorescence, single dose replicates. 72 h; stronger effect = lower value. activity change, % at 10 µM. 94,000 compounds, 2.3% hits. AID 1159554, 2015; in the data active means activity change below about -80%
T cruzi growth-2: T. cruzi intracellular proliferation inhibitors, confirmation, cell-based, NIH3T3 host, beta-gal parasite, luminescence, cherry-pick. shares compounds with T cruzi growth-1. T. cruzi beta-gal in NIH3T3, GalScreen luminescence, 90 h. inhibition, % at 8.35 µM. 5,600 compounds, 72% hits. AID 651739, 2012;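 active means mean replicate inhibition above about 95% and at least 55% of replicates individually reaching it, limit read from the data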
T cruzi growth-3: inhibitors of intracellular T. cruzi replication, confirmation, NIH3T3 host cells, beta-gal parasites, cherry-pick, set 2; inhibition, % at 2.09 µM; T. cruzi beta-gal in NIH3T3, GalScreen luminescence, 90 h; shares compounds with T cruzi growth-1; 5,600 compounds, 21% hits;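 active means mean inhibition above about 95%, with at least 55% of replicates also reaching it, limit read from the data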
NIH3T3 tox: cytotoxicity in mouse NIH/3T3 fibroblasts, confirmation, cytotoxicity control for T. cruzi proliferation inhibitor project, cell-based, cherry-pick, single point; shares compounds with T cruzi growth-1; NIH/3T3 viability, CellTiter-Glo ATP luminescence, 90 h; cytotoxicity (signal decrease), % at 8.35 µM; 5,600 compounds, 14% hits;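 active means mean signal decrease across replicates above about 35% based on untreated-well scatter, with enough replicates individually passing, limit read from the data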
3T3 cytotox 2: NIH/3T3 fibroblast cytotoxicity, confirmation, cytotoxicity control, cell-based, cherry-pick, single point, set 2. shares compounds with T cruzi growth-1. NIH/3T3 viability, CellTiter-Glo ATP luminescence, 90 h. inhibition, % at 24.9 µM. 5,600 compounds, 56% hits;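 active means mean loss of cell viability signal at or above a set limit, and enough replicates individually reaching it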
Numbers stand for hits; - = inactive; . = not tested or not shown. This is a sample that favours compounds with a hit; in the whole collection about 5.9% have one here.

SMILES	KDM4C inh	T cruzi growth-1	IDH1 R132H inh	Pf Dd2 growth	T cruzi growth-2	T cruzi growth-3	NIH3T3 tox	3T3 cytotox 2
N#Cc1cccc(-c2ccc([C@@H]3[C@@H](CO)N4CCCCN(C(=O)Cc5ccncc5)C[C@@H]34)cc2)c1	-	-	.	-	.	.	.	.
CCCN1CCc2cc(O)cc3c2[C@H]1Cc1ccc(O)c(O)c1-3	.	.	44	.	.	.	.	.
CC(/C=C/C(=O)NO)=C\c1ccccc1OC[C@@H]1C=C2c3cccc4[nH]cc(c34)C[C@H]2N(C)C1	.	.	-	.	.	.	.	.
CO[C@H]1C[C@H](OC2CCC3(C)C4CCC5(C)C(C6=CC(=O)OC6)CC(OC(C)=O)C5(O)C4CC[C@H]3C2)O[C@@H](C)[C@@H]1O (some centres not stated)	.	.	-	.	.	.	.	.
O=C(Cc1cccnc1)N1CCCCN2[C@H](C1)[C@@H](c1ccc(C#CC3CCCC3)cc1)[C@@H]2CO	-	102	.	-	107	-	-	104
N#Cc1cc2c(nc1SCc1ccccc1Br)C1CCN2CC1	.	.	-	.	.	.	.	.
O=C(Cc1ccccc1)N1C[C@@H]2[C@H](c3ccccc31)[C@H](CO)N2Cc1ccccc1	-	97	.	-	101	100	-	-
CC=Cc1ccc2n(c1=O)C[C@H]1[C@H](CO)[C@@H](C(=O)OC)[C@@H]2N1S(=O)(=O)c1cccc(C)c1 (mixture of isomers)	-	107	.	.	102	-	-	-
O=C(Cc1ccccc1)N1CCCCN2[C@H](CO)[C@H](c3ccc(C#Cc4ccccc4)cc3)[C@@H]2C1	-	120	.	-	102	115	-	103
CO[C@H]1[C@H](O)[C@H](O[C@H]2CC[C@]3(C)C4CC[C@]5(C)[C@H](C6=CC(=O)OC6)CC[C@]5(O)C4CC[C@@H]3C2)O[C@@H](C)[C@@H]1O[C@@H]1O[C@H](CO[C@@H]2O[C@H](CO)[C@@H](O)[C@H](O)[C@H]2O)[C@@H](O)[C@H](O)[C@H]1O (some centres not stated)	.	.	-	.	.	.	.	.
N#Cc1cccc(-c2ccc([C@@H]3[C@H]4CN(C(=O)Cc5ccncc5)CCCCN4[C@H]3CO)cc2)c1	-	108	.	-	-	-	-	-
O=C(Cc1cccnc1)N1CCCCN2[C@H](CO)[C@H](c3ccc(C#CC4CC4)cc3)[C@@H]2C1	.	-	.	-	.	.	.	.
C=CCN1CCC23c4c5ccc(O)c4OC2C(=O)CCC3(O)C1C5 (configuration not stated)	.	.	-	.	.	.	.	.
N#Cc1cccc(-c2ccc([C@H]3[C@@H](CO)N4CCCCN(C(=O)Cc5ccncc5)C[C@@H]34)cc2)c1	-	102	.	-	-	-	-	-
N#Cc1cccc(-c2ccc([C@H]3[C@H](CO)N4CCCCN(C(=O)Cc5ccncc5)C[C@@H]34)cc2)c1	-	118	.	-	100	-	-	52
OC[C@H]1[C@H]2c3ccccc3NC[C@H]2N1Cc1cccnc1	-	-	.	-	.	.	.	.
Cc1ccccc1OCCCn1cc(C(=O)C(C)(C)C)c2ccccc21	.	.	-	.	.	.	.	.
COC(=O)C[C@H]1CC[C@@H]2NC[C@H](O)COC[C@H]2O1	-	105	.	-	-	-	-	-
O=C(Cc1cccnc1)N1CCCCN2[C@H](CO)[C@H](c3ccc(C#CC4CC4)cc3)[C@H]2C1	.	-	.	-	.	.	.	.
O=C(Cc1cccnc1)N1CCCCN2[C@H](CO)[C@H](c3ccc(C#CC4CCCC4)cc3)[C@@H]2C1	-	111	.	-	-	-	-	78
